One may read the Km as the substrate concentration at which the rate is half of its maximum.

The values that follow come from ChEMBL document CHEMBL3526066, “In vitro metabolism of 17-(dimethylaminoethylamino)-17-demethoxygeldanamycin in human liver microsomes” (Drug Metab Dispos, 2011).

The subject of data set [1] is Liver microsome. In words: Drug level in boiled human liver microsomes treated with geldanamycin after 2 hrs. Type of data set: ADME. The procedure, abridged: (§1)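 Substrate (5 µM final) was incubated at 37°C with HLMs (1 mg/ml; boiled HLMs as negative control) in 0.1 M phosphate buffer with 3.3 mM MgCl2 and 1 mM β-NADPH, with or without 5 mM reduced GSH. Aliquots were taken at 1, 5, 10, 15, 30, 45, 60 and 120 min and quenched with ice-cold acetonitrile containing internal standard. Samples were analysed by LC-MS/MS, with values given as percent of the analyte/internal-standard peak area ratio at 1 min.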

For data set [2], the system named is Liver microsome. In words: Drug level in human liver microsomes treated with 1 uM 17-DMAG by liquid chromatography-tandem mass spectrometry in presence of 1 uM quinidine CYP2D6 inhibitor. The data set is classed as ADME. The procedure, abridged:
(§2)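 Pooled HLMs in 0.1 M phosphate buffer pH 7.4 with 1 mM β-NADPH, 3.3 mM MgCl2 and the selective inhibitor were preincubated 3 min at 37°C in a shaking water bath. 17-DMAG (1 µM final) was then added and incubated 20 min at 37°C, with parallel no-inhibitor controls. M1, M2, M3, M4 and M6 were quantified by LC-MS/MS MRM. Inhibition was taken as the ratio of metabolite formed with versus without inhibitor.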

For data set [3], the system named is Liver microsome. In words: Drug level in human liver microsomes treated with 1 uM 17-DMAGby liquid chromatography-tandem mass spectrometry in presence of 1 uM sulfaphenazole CYP2C9 inhibitor. Type of data set: ADME. The procedure, abridged: as §2
(In general: Liver microsomes are a subcellular fraction often used to study metabolism.)

Data set [4] relates to Liver microsome. In words: Retention time in human liver microsomes treated with 10 uM […] after 2 hrs by liquid chromatography-tandem mass spectrometry. The data set is classed as ADME. An outline of the steps:
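17-DMAG (10 µM initial) was incubated with HLMs (1 mg/ml) in 0.1 M phosphate buffer with 3.3 mM MgCl2 and 1 mM β-NADPH at 37°C for 2 h alongside negative controls, then quenched with ice-cold acetonitrile. Samples were run on a C18 column with a 0.1% formic acid/ammonium formate–acetonitrile gradient (10–90% B in 10 min) using MS full scan, MRM, EPI and MS3 scans.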

The test system of data set [5] is Liver microsome. In words: Drug level in human liver microsomes treated with 1 uM 17-DMAG by liquid chromatography-tandem mass spectrometry in presence of 10 uM diethyldithiocarbamate CYP2E1 inhibitor. The data set is classed as ADME. The procedure, abridged: as §2
Data set [6] relates to Liver microsome. In words: Drug level in human liver microsomes treated with 1 uM 17-DMAG by liquid chromatography-tandem mass spectrometry in presence of 1 uM quercetin CYP2C8 inhibitor. The data set is classed as ADME. The procedure, abridged: as §2
The test system of data set [7] is Liver microsome. In words: Drug level in human liver microsomes treated with 1 uM 17-DMAG by liquid chromatography-tandem mass spectrometry in presence of 10 uM ticlopidine CYP2B6 inhibitor. Type of data set: ADME. The procedure, abridged: as §2
In data set [8] the test system is Liver microsome. In words: Drug level in human liver microsomes treated with 1 uM 17-DMAG by liquid chromatography-tandem mass spectrometry in presence of 1 uM tranylcypromine CYP2A6 inhibitor. The data set is classed as ADME. The procedure, abridged:
as §2

The target in the next data set is Cytochrome P450 3A4 (Homo sapiens, UniProt P08684). In words: Drug level assessed as human recombinant CYP3A4-mediated oxidative metabolism treated with 1 uM 17-DMAG after 30 mins by liquid chromatography-tandem mass spectrometry. Type of data set: ADME. The following applies: recombinant enzyme, 0.5 h. The procedure, abridged:
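Recombinant human P450 (E. coli-expressed, coexpressed with cytochrome b5), 20 pmol per 200 µl incubation with 0.2 mg reduced β-NADPH and 3.3 mM MgCl2 in 0.1 M phosphate buffer pH 7.4. Preincubated at 37°C in a shaking water bath, then 1 µM 17-DMAG added. E. coli control microsomes lacking P450 cDNA served as negative control. Metabolite (M1–M4, M6) formation rates were read by LC-MS/MS MRM and expressed as percent of the CYP3A4 rate.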

In data set [9] the test system is Liver microsome. In words: Drug level in human liver microsomes treated with 1 uM 17-DMAG by liquid chromatography-tandem mass spectrometry in presence of 10 uM alpha-naphthoflavone CYP1A2 inhibitor. The data set is classed as ADME. An outline of the steps: as §2
Data set [10] deals with Liver microsome. In words: Drug metabolism in human liver microsomes assessed as (4E,6Z,8S,9S,10E,12S,13R,14S,16R)-19-(2-(dimethylamino)ethylamino)-8,13-dihydroxy-14-methoxy-4,10,12,16-tetramethyl-3,20,22-trioxo-2-azabicyclo[16.3.1]docosa-1(21),4,6,10,18-pentaen-9-yl carbamate formation at 1 uM 17-DMAG by liquid chromatography-tandem mass spectrometry in presence of 1 uM ketoconazole CYP3A inhibitor. The data set is classed as ADME.

Data set [11] in a line: Drug metabolism in human liver microsomes assessed as stability after 2 hrs relative to control by liquid chromatography-tandem mass spectrometry. Particulars: read-out: Stability. Type of data set: ADME. The procedure, abridged: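 Pooled human liver microsomes (1 mg/ml) were incubated at 37°C with substrate (5 µM final), 1 mM β-NADPH and 3.3 mM MgCl2 in 0.1 M phosphate buffer, with or without 5 mM reduced GSH. Aliquots were taken from 1 to 120 min and quenched in ice-cold acetonitrile containing internal standard. LC-MS/MS peak-area ratios to internal standard were normalised to the 1-min sample.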

Data set [12] in a line: Drug metabolism in human liver microsomes assessed as stability after 120 mins relative to control in presence of reduced GSH by liquid chromatography-tandem mass spectrometry. Type of data set: ADME. The following applies: read-out: Stability. The procedure, abridged: as §1
Data set [13] can be described thus: Drug metabolism in human liver microsomes assessed as stability during first 5 mins relative to control in presence of reduced GSH by liquid chromatography-tandem mass spectrometry. Type of data set: ADME. The following applies: read-out: Stability. An outline of the steps: as §1
The nature of data set [14]: Drug metabolism in human liver microsomes assessed as stability after 5 mins relative to control in presence of reduced GSH by liquid chromatography-tandem mass spectrometry. The data set is classed as ADME. An outline of the steps:
as §1

In data set [15] the test system is Liver microsome. In words: Drug metabolism in human liver microsomes assessed as 17-(allylamino)-17-demethoxygeldanamycin hydroquinone formation after 1 hr relative to control by liquid chromatography-tandem mass spectrometry. Type of data set: ADME. An outline of the steps:
as §1

For data set [16], the system named is Liver microsome. In words: Drug metabolism in human liver microsomes assessed as 17-aminogeldanamycin formation at 37 degC in presence of reduced GSH by liquid chromatography-tandem mass spectrometry. The data set is classed as ADME. The following applies: read-out: Km(app).
Data set [17] has as its system Liver microsome. In words: Drug metabolism in human liver microsomes assessed as stability after 45 mins relative to control by liquid chromatography-tandem mass spectrometry. The data set is classed as ADME. The following applies: 0.75 h. The procedure, abridged:
as §1

The nature of data set [18]: Terminal half life in human. Particulars: in vivo, read-out: beta t1/2 (converted). The data set is classed as ADME, organism-based.

SMILES strings stand for the structures.

Chain of Cytochrome P450 3A4 (P08684 whole entry): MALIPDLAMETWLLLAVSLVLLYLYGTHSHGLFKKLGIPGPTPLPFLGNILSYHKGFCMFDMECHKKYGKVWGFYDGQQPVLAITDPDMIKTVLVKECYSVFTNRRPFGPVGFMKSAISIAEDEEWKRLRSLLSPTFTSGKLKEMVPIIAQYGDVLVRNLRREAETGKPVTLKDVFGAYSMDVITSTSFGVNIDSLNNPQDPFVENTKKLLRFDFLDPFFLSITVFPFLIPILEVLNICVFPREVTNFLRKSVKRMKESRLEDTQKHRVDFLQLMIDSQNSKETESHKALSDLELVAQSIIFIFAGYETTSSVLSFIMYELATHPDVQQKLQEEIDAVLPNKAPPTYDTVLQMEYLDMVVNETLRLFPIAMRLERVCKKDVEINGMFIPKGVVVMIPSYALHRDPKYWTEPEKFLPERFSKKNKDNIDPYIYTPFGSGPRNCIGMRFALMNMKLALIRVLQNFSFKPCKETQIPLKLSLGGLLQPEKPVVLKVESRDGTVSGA

In the case of `COc1c(O)cc2c(O)c1C[C@@H](C)C[C@H](OC)[C@H](O)[C@@H](C)/C=C(\C)[C@H](OC(N)=O)[C@@H](OC)/C=C\C=C(/C)C(=O)N2`, the Drug metabolism entry with Liver microsome [1] is given as “metabolite_detected”.

On to `CO[C@H]1/C=C\C=C(/C)C(=O)NC2=CC(=O)C(NCCN(C)C)=C(C[C@@H](C)C[C@H](OC)[C@H](O)[C@@H](C)/C=C(\CO)[C@@H]1OC(N)=O)C2=O`, for which the Drug metabolism result in the data set with Liver microsome [2], in the data set with Liver microsome [3], with Liver microsome [5], in the data set on Liver microsome [6], in the data set on Liver microsome [7] and in the data set with Liver microsome [8] was “metabolite_detected” throughout. The Drug metabolism entry on Cytochrome P450 3A4 and with Liver microsome [9] was “metabolite_detected” each time. In addition, the Retention_time in the data set on Liver microsome [4] was determined as 8.21 min.

For the molecule `CO[C@H]1/C=C\C=C(/C)C(=O)NC2=CC(=O)C(NC(O)CN(C)C)=C(C[C@@H](C)C[C@H](OC)[C@H](O)[C@@H](C)/C=C(\C)[C@@H]1OC(N)=O)C2=O` (some centres not stated), the Drug metabolism result in the data set with Liver microsome [2], with Liver microsome [3], in the data set on Liver microsome [5], in the data set on Liver microsome [6], with Liver microsome [7] and with Liver microsome [8] was “metabolite_detected” in each case. Also, the Drug metabolism result at Cytochrome P450 3A4 and with Liver microsome [9] was “metabolite_detected” each time. In the data set on Liver microsome [4], the Retention_time was 9.04 min.

As to `CO[C@H]1/C=C\C=C(/C)C(=O)NC2=CC(=O)C(NCCN(C)C)=C(C[C@@H](C)C[C@H](O)[C@H](O)[C@@H](C)/C=C(\C)[C@@H]1OC(N)=O)C2=O`, the Drug metabolism entry in the data set on Liver microsome [2], in the data set with Liver microsome [3], with Liver microsome [5], in the data set on Liver microsome [6], in the data set on Liver microsome [7] and with Liver microsome [8] was “metabolite_detected” each time. Besides, the Drug metabolism result on Cytochrome P450 3A4 and in the data set on Liver microsome [9] was “metabolite_detected” each time. For the same molecule, the Retention_time with Liver microsome [4] came out at 7.57 min.

As to `CO[C@H]1C[C@H](C)CC2=C(NCCN(C)C)C(=O)C=C(NC(=O)/C(C)=C/C=C\[C@H](O)[C@@H](OC(N)=O)/C(C)=C/[C@H](C)[C@H]1O)C2=O`, the Drug metabolism result in the data set on Liver microsome [2], in the data set with Liver microsome [3], in the data set on Liver microsome [5], with Liver microsome [6], in the data set on Liver microsome [7] and with Liver microsome [8] was “metabolite_detected” in each case. Besides, the values for the Drug metabolism result on Cytochrome P450 3A4, with Liver microsome [9] and with Liver microsome [10] were “metabolite_detected”, “metabolite_detected” and “metabolite_not_detected”, respectively. The molecule also yielded a Retention_time in the data set on Liver microsome [4] of 7.13 min.

`CO[C@H]1/C=C\C=C(/C)C(=O)NC2=CC(=O)C(/N=C/CN(C)C)=C(C[C@@H](C)C[C@H](OC)[C@H](O)[C@@H](C)/C=C(\C)[C@@H]1OC(N)=O)C2=O` showed a Retention_time with Liver microsome [4] of 8.4 min.

As to `COC1=C2C[C@@H](C)C[C@H](OC)[C@H](O)[C@@H](C)/C=C(\C)[C@H](OC(N)=O)[C@@H](OC)/C=C\C=C(/C)C(=O)NC(=CC1=O)C2=O` [GELDANAMYCIN], the remaining at 2 h worked out at 73% in [11] and 46.6% in data set [12]. Also, the remaining at 5 min in [13] and in data set [14] was 75.3% throughout.

For the molecule `C=CCNc1c(O)cc2c(O)c1C[C@@H](C)C[C@H](OC)[C@H](O)[C@@H](C)/C=C(\C)[C@H](OC(N)=O)[C@@H](OC)/C=C\C=C(/C)C(=O)N2` [RETASPIMYCIN], the Drug metabolism result in the data set with Liver microsome [15] is “metabolite_not_detected”.

With `C=CCNC1=C2C[C@@H](C)C[C@H](OC)[C@H](O)[C@@H](C)/C=C(\C)[C@H](OC(N)=O)[C@@H](OC)/C=C\C=C(/C)C(=O)NC(=CC1=O)C2=O` [TANESPIMYCIN], the Km with Liver microsome [16] is 29.1 µM. Moreover, the Stability result with Liver microsome [17] is on record as “Unstable”. In data set [18], the half-life was 4 h.
